The test system of experiment [1] is Hippocampus. The experiment in a line: Anticonvulsant activity in Sprague-Dawley rat hippocampus assessed as inhibition of population spike amplitude at >= 100 uM preincubated for 6 mins followed by compound washout measured after 10 mins by […]. It counts as functional, tissue-based. In a few lines:
(§1)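 Extracellular recording of population spikes in coronal hippocampal slices from male Sprague-Dawley rats (100–150 g), aCSF 29–31 C. Spike amplitude measured from the positive peak to the negative tip; readings taken in control, 6 min into compound and 10 min after washout. Concentration-response run up to […]; mean and standard error.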

The subject of experiment [2] is Hippocampus. Kind of experiment: Anticonvulsant activity in Sprague-Dawley rat hippocampus assessed as inhibition of population spike amplitude at 10 uM preincubated for 6 mins followed by compound washout measured after 10 mins by […]. It counts as functional. In a few lines:
as §1

The test system of experiment [3] is Hippocampus. Kind of experiment: Anticonvulsant activity in Sprague-Dawley rat hippocampus assessed as inhibition of population spike amplitude preincubated for 6 mins followed by compound washout measured after 10 mins by […]. It counts as functional, tissue-based. An outline of the steps: as §1
On the technique in general: In patch-clamp work, channel activity is measured electrically.

In experiment [4] the test system is Mus musculus. Kind of experiment: Anticonvulsant activity in CF1 mouse at <100 mg/kg, ip after 30 mins. The class given is functional, organism-based. In a few lines:
(§2)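 Male CF1 mice; compound dissolved or suspended in 30% polyethylene glycol 400, given intraperitoneally at 30, 100 and 300 mg/kg. Protection scored in maximal electroshock and subcutaneous pentylenetetrazole seizure tests, with rotorod for neurotoxicity, read at 30 min and 4 h after dosing.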

Another experiment has as its system Pyramidal neuron. Kind of experiment: Anticonvulsant activity in Sprague-Dawley rat hippocampus CA1 pyramidal neurons assessed as suppression of EPSC amplitude at 10 uM at -60mV holding potential measured 15 to 20 mins post compound washout by voltage-clamp electrophysiology. The class given is functional, cell-based. In a few lines: (§3)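 Coronal hippocampal slices ([…]) from halothane-anaesthetised male Sprague-Dawley rats (100–150 g), submerged in carbogenated aCSF at 29–31 C, 2–3 mL/min. Blind whole-cell patch of CA1 pyramidal cells with K-gluconate pipette solution (pH 7.3); voltage clamp near rest (60 mV). EPSCs evoked by afferent stimulation; two responses 30 s apart averaged; compound at […].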

Experiment [5] can be described thus: Anticonvulsant activity in Sprague-Dawley rat hippocampus CA1 pyramidal neurons assessed as suppression of EPSC amplitude at 10 uM at -60mV holding potential by voltage-clamp electrophysiology relative to control. The class given is functional, Pyramidal neuron. In a few lines: as §3
The nature of experiment [6]: Anticonvulsant activity in Sprague-Dawley rat hippocampus CA1 pyramidal neurons assessed as suppression of action potential firing frequency at 10 uM by voltage-clamp electrophysiology relative to control. The class given is functional, Pyramidal neuron. The settings on record: in the assay text read “current-clamp” for “voltage-clamp”.
A short description of experiment [7]: Anticonvulsant activity in Sprague-Dawley rat hippocampus CA1 pyramidal neurons assessed as suppression of EPSC amplitude at 10 uM by voltage-clamp electrophysiology in presence of GABA-B receptor antagonist CGP55845. The class given is functional, Pyramidal neuron.
A short description of experiment [8]: Anticonvulsant activity in Sprague-Dawley rat hippocampus CA1 pyramidal neurons assessed as suppression of EPSC amplitude at 10 uM by voltage-clamp electrophysiology in presence of GABA transaminase inhibitor vigabatrin. The class given is functional, Pyramidal neuron.
In experiment [9] the test system is Mus musculus. The experiment in a line: Anticonvulsant activity in CF1 mouse at 100 to 300 mg/kg, ip after 30 mins. It counts as functional, organism-based. An outline of the steps:
as §2

Molecules are shown by their SMILES. Calls of active or inactive are those of the source. No cut-off for these calls is given here.

With `CCOC(=O)C1C(=O)C=C(Nc2ccc(Cl)cc2Cl)CC1C` (stereo not drawn), the inhibition entry in the experiment with Hippocampus [1] is “inactive”. Also, the inhibition at 10 µM in the experiment on Hippocampus [2] is -24.6%. Also, the EC50 in the experiment with Hippocampus [3] stood at 10 µM.

For `CCOC(=O)C1C(=O)C=C(Nc2ccc(I)cc2I)CC1c1ccccc1` (stereo not drawn), the inhibition result in the experiment on Hippocampus [1] was “inactive”. Also, in the experiment with Hippocampus [2], the inhibition at 10 µM worked out at 4%.

As for `COC(=O)C1C(=O)C=C(Nc2ccc(Br)cc2Br)CC1c1ccccc1` (stereo not drawn), the outcome with Mus musculus [4] and in the experiment on Pyramidal neuron was Active. In addition, the inhibition entry with Hippocampus [1] was “inactive”. The inhibition at 10 µM with Hippocampus [2] was -72.2%. Further, in the experiment on Hippocampus [3], the EC50 was determined as 2.1 µM. The inhibition entry in the experiment with Hippocampus [3] was “Dose-dependent effect”. Moreover, the Activity in [5] is recorded as 31.2%; in experiment [6], 39.2%; in [7] it was 16.6%; in [8] it was 40%.

Consider `COC(=O)C1C(=O)C=C(Nc2ccc(I)cc2I)CC1c1ccccc1` (stereo not drawn), for which the inhibition entry with Hippocampus [1] was “inactive”. In addition, in the experiment with Hippocampus [2], the inhibition at 10 µM was determined as 8.5%.

As for `CCOC(=O)C1CCC(Nc2ccc(Br)cc2Br)=CC1=O` (stereo not drawn), the inhibition result in the experiment on Hippocampus [1] was “inactive”. Moreover, in the experiment on Hippocampus [2], the inhibition at 10 µM amounted to 35%.

In the case of `CC1CC(=O)C=C(Nc2ccc(Br)cc2Br)C1` (stereo not drawn), the inhibition result with Hippocampus [1] was “inactive”. Besides, in the experiment on Hippocampus [2], the inhibition at 10 µM is 8%.

For `O=C1C=C(Nc2ccc(Br)cc2Br)CCC1`, the inhibition entry in the experiment on Hippocampus [1] was “inactive”. Further, the inhibition at 10 µM in the experiment on Hippocampus [2] is -23.7%.

Take `CCOC(=O)C1C(=O)C=C(Nc2ccc(Br)cc2Br)CC1C` (stereo not drawn): the outcome in the experiment with Mus musculus [4] and in the experiment with Pyramidal neuron was Active. Moreover, in the experiment on Hippocampus [1], the inhibition result was “inactive”. The inhibition at 10 µM in the experiment on Hippocampus [2] is -34.7%. For the same compound, the EC50 with Hippocampus [3] was determined as 1.9 µM. Further, in the experiment on Hippocampus [3], the inhibition result is “Dose-dependent effect”. For the same compound, the Activity came out at 47.5% in experiment [5], 76.3% in experiment [6], 16.6% in [7] and 3.9% in experiment [8].

On to `COC(=O)C1C(=O)C=C(Nc2ccc(Br)cc2Br)CC1C` (stereo not drawn), for which, in the experiment on Hippocampus [1], the inhibition entry is “inactive”. For the same compound, the inhibition at 10 µM in the experiment on Hippocampus [2] is -25%. In addition, the result in the experiment with Mus musculus [9] was Active.

In the case of `CC1(C)CCC(Nc2ccc(Br)cc2Br)=CC1=O`, the inhibition result with Hippocampus [1] is “inactive”. Also, the inhibition at 10 µM in the experiment with Hippocampus [2] is -18.2%.

In general, inhibition refers to the relative decrease from the control value, in per cent. For orientation: EC50 means the concentration giving half of the maximal effect.

The values are drawn from ChEMBL document CHEMBL3124845, “Synthesis, neuronal activity and mechanisms of action of halogenated enaminones” (Eur J Med Chem, 2014).
